A word on the IC50: it is the concentration at which inhibition is half-maximal. The low end stands for higher potency, the high end for lower potency.

The results in this text go back to PMC11223228 (ACS Omega, 2024).

This experiment concerns the target T1, EhPSP (Entamoeba histolytica, UniProt N9V397).
T1 sequence (N9V397 1-205): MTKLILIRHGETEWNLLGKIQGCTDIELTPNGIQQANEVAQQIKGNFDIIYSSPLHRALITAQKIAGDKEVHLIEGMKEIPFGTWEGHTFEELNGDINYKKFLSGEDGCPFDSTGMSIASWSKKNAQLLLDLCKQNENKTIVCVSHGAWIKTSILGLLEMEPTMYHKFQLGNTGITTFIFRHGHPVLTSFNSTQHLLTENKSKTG
The experiment in a line: In vitro enzyme inhibition assay of EhPSP phosphatase activity. It counts as biochemical. The following applies: for inhibition of enzymatic activity (in words): 21 compounds tested. A digest of the protocol: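 Recombinant C-terminal 6X-His EhPSP, expressed in E. coli BL21 (DE3) and purified by Ni-NTA then size exclusion. Reaction in 50 mM HEPES-NaOH pH 8.0, 1 mM DTT, 1 mM EDTA, 25 μg enzyme. Compound preincubated 10 min RT, then OPLS added and run 2−5 min RT. Stopped with malachite green, A630 of released phosphate. % inhibition vs no-compound control, IC50 from log-concentration curve.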

`O=S(=O)(O)c1ccc2c(S(=O)(=O)O)cccc2c1` [AE-562/12222184, 1,6-naphthalenedisulfonic acid]: the “inhibition of enzymatic activity (in words)” value is reported as “displayed the inhibition of enzymatic activity”.

Take `Cc1nc2ccc(CN(C)c3ccc(C(=O)N[C@@H](CCC(=O)O)C(=O)O)s3)cc2c(=O)[nH]1` [Raltitrexed, (2S)-2-[[5-[methyl-[(2-methyl-4-oxo-3H-quinazolin-6-yl)methyl]amino]thiophene-2-carbonyl]amino]pentanedioic acid]: the “inhibition of enzymatic activity (in words)” value was “displayed the inhibition of enzymatic activity”. The IC50 (IC50, OPLS 2.0 mM, compound 20 nM to 500 μM) was around 368 µM.
